High-throughput results deposited in PubChem by The Scripps Research Institute Molecular Screening Center.
CHRM5 antagonist = blocks acetylcholine activation of human M5 receptor. AID 624040. 360,000 compounds, 0.59% hits. P08912. inhibition, % at 3 µM. CHO-hM5 cells, Fluo-8 calcium fluorescence, ACh EC80;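 active = inhibition above a per-plate cutoff, the mean of that plate's test compounds plus 3 SD, cut at about 27% in these data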
M4 PAM = potentiates acetylcholine response at human M4 receptor; P08173; CHO-K1 hM4/Gqi5, Fluo-8 calcium fluorescence, ACh EC20; 0% = ACh EC20, 100% = maximal ACh; activation, % at 3 µM; 360,000 compounds, 0.4% hits; AID 624126;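 active = activation above its plate's cutoff, the mean activation of sample wells plus 3 SD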
Target sequence (P08173 whole entry, looked up): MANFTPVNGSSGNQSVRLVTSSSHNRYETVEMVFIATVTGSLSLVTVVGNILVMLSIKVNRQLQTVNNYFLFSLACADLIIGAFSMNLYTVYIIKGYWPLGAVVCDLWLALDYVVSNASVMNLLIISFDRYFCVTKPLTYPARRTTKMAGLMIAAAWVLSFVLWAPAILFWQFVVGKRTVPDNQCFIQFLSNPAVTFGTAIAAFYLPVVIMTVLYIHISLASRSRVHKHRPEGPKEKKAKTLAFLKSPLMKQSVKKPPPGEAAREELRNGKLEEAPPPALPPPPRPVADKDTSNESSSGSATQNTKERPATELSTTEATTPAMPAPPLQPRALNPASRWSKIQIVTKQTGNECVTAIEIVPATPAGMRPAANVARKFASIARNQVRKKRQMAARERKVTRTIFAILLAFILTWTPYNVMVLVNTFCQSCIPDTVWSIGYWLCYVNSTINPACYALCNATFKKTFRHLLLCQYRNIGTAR
CHRM4 antagonist = antagonists of human muscarinic M4 receptor (CHRM4); CHO-hM4 cells, ACh EC80, Fluo-8 calcium fluorescence; inhibition, % at 3 µM; 360,000 compounds, 0.73% hits; P08173;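 active = inhibition above its plate's cutoff, the mean inhibition of sample wells plus 3 SD, cut at about 27% in these data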
CHRM5 PAM = positive allosteric modulators of human muscarinic M5 receptor; AID 624038; activation, % at 3 µM; P08912; CHO-K1 hM5, Fluo-8 calcium, ACh EC20 PAM; 0% = ACh EC20, 100% = ACh EC100; 360,000 compounds, 0.3% hits;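 active = activation above the run cutoff, the mean activation of all test compounds plus 3 SD, cut at about 18% in these data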
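Probe or stimulus: acetylcholine, EC20 level; Assay system: human M5 receptor in CHO-K1 cells; Schedule: compound preincubation 140 s before EC20 acetylcholine addition; Technique: intracellular calcium via Fluo-8 fluorescence; Dosing: single-point, 3 µM nominal; Read-out basis: percent activation from peak-over-basal fluorescence ratio, scaled EC20-to-EC100 acetylcholine; Repeats: one well per compound, no replicates.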
M4 ag = agonists of human muscarinic M4 receptor (CHRM4) | P08173 | 360,000 compounds, 0.14% hits | activation, % at 3 µM | CHO-K1 hM4/Gqi5, Fluo-8 calcium fluorescence; vehicle 0%, full acetylcholine response 100%;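 active = activation above the run mean over all test wells plus 3 SD, cut at about 32% in these data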;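 note: peak over basal fluorescence ratio per well then scaled between controls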
M5 ag = CHRM5 agonism in calcium assay | 360,000 compounds, 0.19% hits | CHO-K1 hM5 cells, Fluo-8 calcium fluorescence; 0% DMSO wells, 100% maximal acetylcholine response | P08912 | activation, % at 3 µM;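 active = activation above the run's mean over test compounds plus 3 SD, cut at about 23% in these data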;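 note: signal is peak over basal fluorescence ratio across the kinetic read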
Of the large screens only hits and unclear results are named; the others gave an inactive call. Shown are actives, neighbours in structure and some others; about 1.8% of the full set was active somewhere.

CC1(c2cccc(Br)c2)NC(=O)N(CC(=O)Nc2ccc3c(c2)OCO3)C1=O (stereo not given)	none
COc1ccc(S(=O)(=O)N2CCC(C(=O)NN3CCCCC3)CC2)cc1	none
CC1CN(c2ccc(Oc3ccccc3)cc2)c2nc3c(c(=O)[nH]c(=O)n3C)n2C1 (stereo not given)	M4 PAM 17
COc1ccc([C@H]2CC(=O)C=C(c3ccc(CNC(=O)OC(C)(C)C)cc3)C2)cc1	CHRM4 antagonist 27.6
Cc1cccc(OCCN2C(=O)C(=O)c3cc(C)ccc32)c1	none
Nc1oc2ccccc2c1C(=O)Cc1ccccc1O[C@@H]1O[C@H](CO)[C@@H](O)[C@H](O)[C@H]1O	none
COc1cc(OC)nc(/N=C/NO)n1	none
O=P(CCO)(c1ccccc1)c1ccccc1	none
CC(C)n1nnnc1SCC(=O)N1CCOCC1	CHRM4 antagonist 28.1
O=C(Nc1ccccc1)Nc1ccc2c(c1)CCC2	none
COc1ccc(Oc2nnc(-c3ccccc3)cc2C#N)cc1	M4 PAM 27
O=C(Nc1cc(Cl)ccc1F)C1=COCCO1	none
COCCNC(=O)CCN1N=C(c2ccccc2)CCC1=O	none
CN1C(=O)c2cccc3c(N(C)C)ccc(c23)C1=O	M5 ag 41
Cn1c(N)c(C(=O)COC(=O)c2ccccc2C(=O)c2ccc(Cl)cc2)c(=O)n(C)c1=O	none
NCCCCNCCCN	M5 ag 75.2
COc1ccccc1N1CCN(C(=O)[C@@H]2CCCN2C2=NS(=O)(=O)c3ccccc32)CC1	none
CCN(C(=O)COC(=O)c1ccccc1Oc1ccccc1)c1c(N)n(Cc2ccccc2)c(=O)[nH]c1=O	M4 PAM 25
Cc1cc(C)nc(-n2nc(C)c(Sc3ccc(F)cc3)c2N)n1	M4 PAM 22.6
Cc1cc(C)n(-c2nc(NC(C)(C)C)nc(NC(C)(C)C)n2)n1	none
CC(=O)c1ccc(Nc2nc3ccccc3nc2NS(=O)(=O)c2cccs2)cc1	none
C=CC[n+]1c(/C=C2\C=Cc3cc(C)ccc3N2CC)ccc2ccccc21	CHRM5 antagonist 37.5, CHRM4 antagonist 32.7
N#C/C(=N/Nc1ccccc1[N+](=O)[O-])C(N)=S	CHRM5 antagonist 29.4
COc1ccc(Cn2ccnc2)cc1Br	CHRM4 antagonist 29
CCc1ccc(C2CC(=O)N3CN(c4ccccc4)CSC3=C2C#N)cc1 (stereo not given)	none
Cn1c(=O)c(C(=O)COc2ccc(C#N)cc2)c(N)n(Cc2ccccc2)c1=O	M5 ag 38.0
CC(C)(C)c1ccc(OCC(O)CS(=O)(=O)c2ccccn2)cc1 (stereo not given)	none
CCCCn1c(-c2ccc([N+](=O)[O-])cc2)n[nH]c1=S	CHRM5 antagonist 46, CHRM4 antagonist 95
CN(C1CCCCC1)S(=O)(=O)c1ccc2c(c1)c(=O)c(C(=O)NCCCN1CCCC1)cn2C	CHRM4 antagonist 27
Cc1ccc(Cl)cc1NS(=O)(=O)c1ccc2oc(=O)ccc2c1	none
COc1cccc(NS(=O)(=O)c2ccc(-n3cccn3)cc2)c1	CHRM4 antagonist 30.8
C[C@@]12C(=O)Nc3ccc(Br)cc3C(=O)N1[C@H]1c3ccccc3OC[C@@H]1[C@@H]2c1ccccc1	CHRM4 antagonist 35
Cc1cc(OCC(=O)Nc2nccs2)c2c(C)cc(=O)oc2c1	none
COc1ccc(C(CNC(=O)c2c(C)nn(Cc3ccc(C)cc3)c2Cl)N2CCOCC2)cc1 (stereo not given)	none
Cc1sc2ncnc(N3CCCCC3)c2c1C	none
CCOC(=O)Nc1nnc(Cc2ccc(Cl)c(Cl)c2)s1	M4 PAM 22.3
CCC(=O)c1ccc(OCC(=O)N2CCN(S(=O)(=O)c3ccc(Cl)s3)CC2)cc1	none
COc1ccc([N+](=O)[O-])cc1NC(=O)CCN1CCOCC1	none
COc1cc(OC)c(N2CC(C(=O)NCCC3=CCCCC3)CC2=O)cc1Cl (stereo not given)	none
C/C(=N/NC(=O)c1ccncc1)c1ccc(NC(=O)c2ccc(Cl)cc2Cl)cc1	none
COc1cccc(N(C(=O)c2snc(C(N)=O)c2N)C(C(=O)NCc2ccccc2)c2ccc(O)cc2)c1 (stereo not given)	CHRM5 antagonist 31
O=C(CCl)Nc1ccccc1C(=O)c1ccccc1	M4 PAM 20
CC(C)C[C@H]1CN(CCCC[C@H]2CNC(=O)C(=O)N2CC2CCCCC2)C(=O)C(=O)N1CCc1ccccc1	none
CC(=O)OCC(=O)[C@H]1CC[C@H]2[C@@H]3CCC4=CC(=O)CC[C@]4(C)[C@H]3CC[C@]12C	CHRM4 antagonist 57
O=C(CSc1nncs1)NNC(=O)c1ccco1	none
CC(CNC(=O)CCCn1ncn2c(cc3occc32)c1=O)c1ccccc1 (stereo not given)	M4 PAM 15.8
CCNC(=O)C1(C)CCCN(Cc2cccc3ccccc23)C1 (stereo not given)	none
N#CC1(N2CCN(C(=O)c3ccccc3)CC2)CCCCC1	none
Cc1ccc(NC(=O)N2C3CCCC2CC(NC(=O)C(C)(C)C)C3)cc1 (stereo not given)	none
C[C@H](CO)N1C[C@H](C)[C@@H](CN(C)S(=O)(=O)c2cccs2)Oc2ccc(NS(=O)(=O)c3cn(C)cn3)cc2C1=O	none
CC1CCCN(CC(=O)Nc2ccc(S(=O)(=O)N3C(C)CCCC3C)cc2)C1 (stereo not given)	none
COc1ccccc1N1CCN(CCCCCCOc2ccc(F)cc2)CC1	CHRM5 antagonist 39
CCCCCNC(=O)c1[nH]c(C(F)(F)F)nc1-c1ccccc1	none
C[C@@H](O)Cc1cn(CC(=O)NCCCCCCCCCCC(=O)N2CCNCC2)nn1	none
CCCC(=O)N(C1CC(C)C(C#N)(C#N)C1(C#N)C#N)N(C)C (stereo not given)	CHRM4 antagonist 47
Cc1ccc(NC(=O)CCNS(=O)(=O)c2ccc(Br)cc2)cc1S(=O)(=O)N1CCOCC1	none
COc1cc(C=NN2CCCCC2)cc(OC)c1OC	M5 ag 27
Cc1ccc2c(c1)[C@H]1[C@H](CO2)[C@H](c2ccccc2)[C@]2(C)C(=O)Nc3ccccc3C(=O)N12	CHRM4 antagonist 60
O=C(NNC(=S)Nc1cccc(C(F)(F)F)c1)c1cccc(Cl)c1	CHRM5 antagonist 45.7
CCOc1ccccc1NC(=O)COC(=O)COc1c(Cl)cc(Cl)c2ccc(C)nc12	CHRM5 antagonist 28.2, CHRM5 PAM 33.7
O=C(NCCCN1CCOCC1)c1ccc2c(c1)N(Cc1cccc(Cl)c1)C(=O)CS2	CHRM4 antagonist 36.1
